From ChEMBL document CHEMBL2380219, “Physalin A induces apoptotic cell death and protective autophagy in HT1080 human fibrosarcoma cells” (J Nat Prod, 2013)
Active and inactive are the calls of the source. The rule behind the calls is not given here.

Columns and labels:
[1] = test system: HT-1080; experiment: Cytotoxicity against human HT1080 cells assessed as growth inhibition after 12 to 72 hrs by MTT assay; format: functional, cell-based
[2] = test system: HT-1080; experiment: Induction of apoptosis in human HT1080 cells assessed as appearance of granular apoptotic bodies at 10 uM after 24 hrs by acridine orange staining-based fluorescence microscopic analysis; format: functional, cell-based
Method in brief: (§1)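 HT1080 cells, 2 × 10^4/well, cultured 24 h, then exposed to 10 μM for 24 h. Stained with acridine orange 20 μg/mL for 15 min in the dark and examined by fluorescence microscopy at 200×.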

[3] = test system: HT-1080; experiment: Induction of apoptosis in human HT1080 cells assessed as appearance of membrane blebbing at 10 uM after 24 hrs by acridine orange staining-based fluorescence microscopic analysis; format: functional, cell-based; method in brief: as §1
[4] = test system: HT-1080; experiment: Induction of autophagy in human HT1080 cells assessed as increase in autophagolysosomes at 10 uM by MDC staining-based fluorescence microscopic analysis; format: functional, cell-based
Method in brief: (§2)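 HT1080 cells at 2 × 10^4 per well, cultured 24 h, then given 10 μM for 24 h. Stained with 0.05 mM MDC at 37 °C for 1 h. Autophagolysosomes viewed by fluorescence microscopy at 200×.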

[5] = test system: HT-1080; experiment: Induction of apoptosis in human HT1080 cells assessed as procaspase-8 cleavage at 10 uM by Western blotting analysis; format: functional, cell-based; settings: TDE = time-dependent effect
[6] = test system: HepG2; experiment: Cytotoxicity against human HepG2 cells assessed as growth inhibition after 24 hrs by MTT assay; format: functional, cell-based
Method in brief: (§3)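 Seeded 0.8 × 10^4 cells/well, cultured 24 h, then exposed to 0, 10, 20, 40 or 80 μM for 24 h (DMSO <0.05%) in RPMI 1640 or MEM with 10% FBS. Adherent lines rinsed with PBS, given MTT 2 h at 37 °C. Suspension lines (U937, HL60) given MTT 2 h, then centrifuged. Formazan dissolved in DMSO, A492 read. Inhibition % = (control − sample)/(control − blank) × 100.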

[7] = test system: HT-1080; experiment: Cytotoxicity against human HT1080 cells assessed as growth inhibition at 10 uM pretreated with z-DEVD-FMK for 1 hr prior to compound addition measured after 24 hrs by MTT assay; format: functional, cell-based
Method in brief: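 HT1080 seeded 0.8 × 10^4 cells/well. MTT 2 h at 37 °C, formazan in DMSO, A492 read. Inhibition % calculated against untreated and blank wells.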

[8] = test system: HT-1080; experiment: Induction of autophagy in human HT1080 cells assessed as increase in autophagolysosomes at 10 uM after 24 hrs by MDC staining-based fluorescence microscopic analysis (reference value: 2.65 +/- 0.12%); format: functional; method in brief: as §2
[9] = test system: HT-1080; experiment: Induction of apoptosis in human HT1080 cells expressing beclin 1 siRNA assessed as increase in apoptotic ratio at 10 uM after 24 hrs by propidium iodide staining-based FACS flow cytometric analysis relative to control; format: functional, cell-based
Method in brief: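 HT1080 cells transfected with beclin 1 or nonspecific siRNA (7 h at 37 °C, then 24 h in growth medium), then exposed to 10 μM for 24 h. Cells fixed in 70% ethanol at 4 °C for 18 h, washed, stained with PI 50 μg/mL plus RNase A 1 mg/mL. Apoptotic (sub-G1) fraction read by flow cytometry.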

[10] = test system: HT-1080; experiment: Induction of autophagy in human HT1080 cells assessed as autophagic vacuole formation at 10 uM pretreated with 3MA for 1 hr prior to compound addition measured after 24 hrs by MDC staining-based FACS flow cytometric analysis; format: functional, cell-based
Method in brief: (§4)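 HT1080 cells seeded at 3 × 10^5 per flask and grown 24 h. Pretreated 1 h with 1 mM 3MA or 1 nM rapamycin, then 10 μM for 24 h. Collected cells stained with 0.05 mM MDC at 37 °C for 1 h. MDC-positive ratio measured by flow cytometry, n = 3, mean ± SD.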

[11] = test system: HT-1080; experiment: Induction of autophagy in human HT1080 cells assessed as increase in autophagy ratio at 10 uM pretreated with 3MA for 1 hr prior to compound addition measured after 24 hrs by MDC staining-based FACS flow cytometric analysis; format: functional, cell-based; method in brief: as §4
[12] = test system: HT-1080; experiment: Induction of apoptosis in human HT1080 cells assessed as accumulation in subG1 phase at 10 uM after 24 hrs by propidium iodide staining-based FACS flow cytometric analysis (reference value: 0.32%); format: functional
[13] = test system: HT-1080; experiment: Induction of apoptosis in human HT1080 cells assessed as increase in PARP cleavage at 10 uM pretreated with 3MA for 1 hr prior to compound addition measured after 24 hrs by Western blotting analysis; format: functional, cell-based
Method in brief: (§5)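 HT1080 cells pretreated 1 h with 1 mM 3MA or 1 nM rapamycin, then co-incubated with 10 μM for 24 h. Adherent and floating cells lysed in Hepes pH 7.4/Triton buffer. 12% SDS-PAGE, nitrocellulose, antibodies against Fas, FADD, caspase-8, caspase-3, PARP and ICAD, ECL detection. Densities normalized to β-actin; n = 3.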

[14] = test system: HT-1080; experiment: Induction of autophagy in human HT1080 cells assessed as autophagic vacuole formation at 10 uM pretreated with rapamycin for 1 hr prior to compound addition measured after 24 hrs by MDC staining-based FACS flow cytometric analysis; format: functional, cell-based; method in brief: as §4
[15] = test system: HT-1080; experiment: Induction of apoptosis in human HT1080 cells assessed as increase in PARP cleavage at 10 uM pretreated with rapamycin for 1 hr prior to compound addition measured after 24 hrs by Western blotting analysis; format: functional, cell-based; method in brief: as §5
[16] = test system: HT-1080; experiment: Induction of apoptosis in human HT1080 cells expressing beclin 1 siRNA assessed as increase in procaspase-3 cleavage at 10 uM after 24 hrs by Western blotting analysis relative to control; format: functional, cell-based
Method in brief: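 Beclin 1 or nonspecific siRNA transfected into HT1080 cells (5 × 10^5 seeded a day earlier; transfection mixture for 7 h at 37 °C, then normal medium, 24 h before harvest). Cells then got 10 μM for 24 h. Adherent plus floating cells lysed in Hepes pH 7.4/Triton buffer at 4 °C for 60 min. Equal protein on 12% SDS-PAGE, nitrocellulose, ECL. Bands normalized to β-actin, n = 3.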

[17] = test system: HT-1080; experiment: Induction of autophagy in human HT1080 cells at 10 uM by MDC staining-based FACS flow cytometric analysis; format: functional, cell-based; settings: TDE = time-dependent effect
Method in brief: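 HT1080 cells (3 × 10^5 per flask, grown 24 h) exposed to 10 μM for 12, 24 and 36 h. Cells collected and stained with 0.05 mM MDC at 37 °C for 1 h. MDC-positive ratio measured by flow cytometry, n = 3.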

[18] = test system: A-431; experiment: Cytotoxicity against human A431 cells assessed as growth inhibition after 24 hrs by MTT assay; format: functional, cell-based; method in brief: as §3
[19] = test system: HL-60; experiment: Cytotoxicity against human HL60 cells assessed as growth inhibition after 24 hrs by MTT assay; format: functional, cell-based; method in brief: as §3
[20] = test system: HT-1080; experiment: Induction of apoptosis in human HT1080 cells assessed as increase in procaspase-8 cleavage at 10 uM pretreated with rapamycin for 1 hr prior to compound addition measured after 24 hrs by Western blotting analysis; format: functional, cell-based; method in brief: as §5
[21] = test system: HT-1080; experiment: Induction of autophagy in human HT1080 cells assessed as upregulation of beclin 1 at 10 uM pretreated with 3MA for 1 hr prior to compound addition measured after 24 hrs by Western blotting analysis; format: functional, cell-based
Method in brief: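 HT1080 cells pretreated 1 h with 1 mM 3MA or 1 nM rapamycin, then 10 μM added for 24 h. Adherent and floating cells lysed in Hepes pH 7.4/Triton buffer. Equal protein on 12% SDS-PAGE and nitrocellulose, probed for beclin 1 and LC3, ECL detection. Normalized to β-actin, n = 3.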

C=C1C(=O)O[C@@H]2C[C@@]1(C)[C@@H]1C(=O)[C@]3(O)O[C@]14[C@@]2(C)OC(=O)[C@@]4(O)CC[C@H]1[C@H]3[C@H](O)C=C2CC=CC(=O)[C@@]21C [PHYSALIN A]
growth inhibition (GI) [1]: Dose-dependent effect | Activity [2]: Active | Activity [3]: Active | Activity [4]: Active | Activity [5]: tde | growth inhibition (GI) [6]: Dose-dependent effect | growth inhibition (GI) [7]: Active | Activity [8]: 26.7% | Activity [9]: Active | Activity [10]: inactive | Activity [11]: inactive | Activity [12]: 27.79% | Activity [13]: Active | Activity [14]: Active | Activity [15]: inactive | Activity [16]: Active | Activity [17]: tde | growth inhibition (GI) [18]: Dose-dependent effect | growth inhibition (GI) [19]: Dose-dependent effect | Activity [20]: inactive | Activity [21]: inactive
